A short description of series [1]: Drug level in human HuH7 cells treated with 50 uM Ethyl 3-(2-(((R)-(((2R,3R,4R,5R)-5-(2,6-Diamino-9H-purin-9-yl)-3,4-dihydroxy-4-methyltetrahydrofuran-2-yl)methoxy)(((S)-1-ethoxy-1-oxopropan-2-yl)amino)phosphoryl)oxy)phenyl)-propanoate assessed as compound formation incubated for 4 hrs at 37 degC by LC-MS/MS method. It is filed as ADME, cell-based. As to conditions: huh-7, 4 h. Put shortly:
(§1)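 Huh-7 cells seeded at 1 × 10⁶ per well and exposed to 50 μM compound after attachment, 4 h at 37 °C. Cells washed twice with ice-cold PBS, then extracted overnight at −20 °C in 70% methanol containing 20 nM ddATP. Supernatants were dried and analysed by LC–MS/MS for parent nucleoside and its mono-, di- and triphosphates (pmol/10⁶ cells).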

For series [2], the system named is Hepatocyte. In words: Drug level in human primary hepatocytes treated with 50 uM Isopropyl 3-(2-(((S)-(((2R,3S,4R,5R)-5-(2,6-Diamino-9H-purin-9-yl)-3,4-dihydroxy-4-methyltetrahydrofuran-2-yl)methoxy)-(((S)-1-isopropoxy-1-oxopropan-2-yl)amino)phosphoryl)oxy)-phenyl)propanoate 15c(Sp) and Isopropyl 3-(2-(((R)-(((2R,3S,4R,5R)-5-(2,6-Diamino-9H-purin-9-yl)-3,4-dihydroxy-4-methyltetrahydrofuran-2-yl)methoxy)(((S)-1-isopropoxy-1-oxopropan-2-yl)amino)phosphoryl)oxy)phenyl)propanoate assessed as compound formation incubated for 4 hrs at 37 degC by LC-MS/MS method. It is filed as ADME, cell-based. The essentials: (§2)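 Freshly plated primary human hepatocytes seeded at 1 × 10⁶ per well and acclimated overnight, then given 50 μM compound for 4 h at 37 °C. After two ice-cold PBS washes, extraction ran overnight at −20 °C in 70% methanol with 20 nM ddATP. Dried extracts went to LC–MS/MS for intracellular metabolites, as three replicates from one plate, ±SD.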

A short description of series [3]: Drug level in human HuH7 cells treated with 50 uM Isopropyl 3-(2-(((S)-(((2R,3S,4R,5R)-5-(2,6-Diamino-9H-purin-9-yl)-3,4-dihydroxy-4-methyltetrahydrofuran-2-yl)methoxy)-(((S)-1-isopropoxy-1-oxopropan-2-yl)amino)phosphoryl)oxy)-phenyl)propanoate 15c(Sp) and Isopropyl 3-(2-(((R)-(((2R,3S,4R,5R)-5-(2,6-Diamino-9H-purin-9-yl)-3,4-dihydroxy-4-methyltetrahydrofuran-2-yl)methoxy)(((S)-1-isopropoxy-1-oxopropan-2-yl)amino)phosphoryl)oxy)phenyl)propanoate assessed as compound formation incubated for 4 hrs at 37 degC by LC-MS/MS method. It is filed as ADME, cell-based. As to conditions: huh-7, 4 h. The essentials:
as §1

Series [4] deals with Hepacivirus hominis. In words: (§3) Inhibition of HCV C-terminal His-tagged NS5Bdelta21 enzyme assessed as reduction in NS5B-mediated RNA polymerization using [32P]-GpG primer, RNA template and rNTP nucleotide mix incubated for 120 mins by PAGE method. Put shortly:
(§4)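 Purified NS5BΔ21 (C-terminal His tag), 1 μM, at 30 °C with 1 μM 20-mer RNA template and 1 μM ³²P-GpG primer. Buffer was 40 mM Tris pH 7.5, 6 mM NaCl, 2 mM MgCl₂. Started with 10 μM NTP mix, 1 μM competing NTP and triphosphate inhibitor at 0–100 μM. Products run on 20% denaturing PAGE and quantified; IC₅₀ calculated.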

Series [5] is described as follows: as §3. Set-up: species or system Hepacivirus hominis. Put shortly:
as §4

The test system of series [6] is Hepacivirus hominis. In words: Inhibition of HCV C-terminal His-tagged NS5Bdelta21 enzyme assessed as induction of pausing at sites of AMP incorporation during NS5B-mediated RNA polymerization using [32P]-GpG primer, RNA template and rNTP nucleotide mix incubated for 120 mins by PAGE method. Put shortly:
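Purified NS5BΔ21 (C-terminal His tag), 1 μM, at 30 °C with 1 μM 20-mer RNA template and 1 μM ³²P-GpG primer. Buffer was 40 mM Tris pH 7.5, 6 mM NaCl, 2 mM MgCl₂. Started with 10 μM NTP mix, 1 μM competing NTP and triphosphate inhibitor at 0–100 μM. Stopped at 120 min with EDTA/formamide. Products run on 20% denaturing PAGE and quantified; IC₅₀ calculated.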

Series [7] is described as follows: Drug level in human HuH7 cells treated with 50 uM beta-D-2,6-diaminopurine nucleoside assessed as compound formation incubated for 4 hrs at 37 degC by LC-MS/MS method. Type of series: ADME, cell-based. To be noted: huh-7, 4 h. The essentials:
as §1

Series [8] concerns Hepatocyte. As to the kind of experiment: Drug level in human primary hepatocytes treated with 50 uM Ethyl 3-(2-(((R)-(((2R,3R,4R,5R)-5-(2,6-Diamino-9H-purin-9-yl)-3,4-dihydroxy-4-methyltetrahydrofuran-2-yl)methoxy)(((S)-1-ethoxy-1-oxopropan-2-yl)amino)phosphoryl)oxy)phenyl)-propanoate assessed as compound formation incubated for 4 hrs at 37 degC by LC-MS/MS method. It is filed as ADME, cell-based. Put shortly: as §2

The subject of series [9] is Hepatocyte. As to the kind of experiment: Drug level in human primary hepatocytes treated with 50 uM beta-D-2,6-diaminopurine nucleoside assessed as compound formation incubated for 4 hrs at 37 degC by LC-MS/MS method. Type of series: ADME, cell-based. Put shortly: as §2

The structures appear in SMILES notation. Active and inactive are the calls of the source. No cut-off for these calls is given here.

As to `C[C@@]1(O)[C@H](O)[C@@H](COP(=O)(O)OP(=O)(O)OP(=O)(O)O)O[C@H]1n1cnc2c(N)nc(N)nc21`, the Drug metabolism result in [1], in series [2], in series [3], in series [7], in series [8] and in series [9] was “metabolite_detected” in each case. The inhibition result in [4] was “Dose-dependent effect”. In series [5], the IC50 stood at 3.4 µM. Also, the inhibition result in [6] is “Active”.

The record behind these values is ChEMBL document CHEMBL3421565, “β-D-2'-C-Methyl-2,6-diaminopurine Ribonucleoside Phosphoramidates are Potent and Selective Inhibitors of Hepatitis C Virus (HCV) and Are Bioconverted Intracellularly to Bioactive 2,6-Diaminopurine and Guanosine 5'-Triphosphate Forms” (J Med Chem, 2015).
